Screens (PubChem)
The list is not random: actives were taken first. Their share in the collection is about 3.8%.
FN deposition inh = fibronectin deposition inhibition | AH1F fibroblasts, Alexa488-fibronectin deposition fluorescence, overnight | AID 743247 | inhibition, % at 12.6 µM | hit rate 0.086% among 350,000;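 active means mean inhibition across replicates of 30% or more, regardless of how many single replicates reach that level; inconclusive means mean under 30% yet at least half of replicates reach 30%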;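 further: positive control wells lacked labelled fibronectin entirely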
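Measured by – fluorescence 485/525 nm · System – AH1F fibroblast monolayer, labelled fibronectin deposition · Amount – 10000 cells per well · Buffer or medium – serum-reduced DMEM (2% serum) · Doses – single dose, pinned · Also added – fluorescent fibronectin at 24 nM final · Schedule – 1 h cell attachment, overnight exposure to compound and label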
DENV2 CPE = DENV2-induced cell death inhibition | DENV2-infected cells, cytopathic effect rescue, plate reader | CPE inhibition, % at 9.99 µM | hit rate 1.7% among 350,000; in the data active means CPE inhibition above about 20%, passing the limit was not always enough; inconclusive means no clear call, values can overlap the other calls; tested in BHK-21 cells;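 further: 0% = median of neutral control wells and 100% = median of positive control wells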
XiGFP reactiv = reactivates the inactive X chromosome in mouse fibroblasts. AID 743238. activation, % at 7.58 µM. XiGFP mouse fibroblasts, % GFP-positive cells imaging, 3 d; cells co-treated with 5-aza-dC sensitizer; scaled so ellipticine positive control = 100%. hit rate 0.055% among 360,000;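 active means mean normalized replicate activation at least 10% and every replicate at or above 10%; inconclusive means only one of the two criteria met; inactive means mean below 10% and not all replicates reach 10%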;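 further: 0% = median of on-plate neutral control wells and 100% = ellipticine 6 µM median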
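Material: XiGFP fibroblasts, SV40-immortalized; Buffer or medium: DMEM containing 5-aza-dC; Compound dosing: single point; Times: 3 days compound exposure.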
ARNT TACC3 PPI = ARNT/TACC3 interaction disruption | AlphaScreen His-ARNT PAS-B/GST-TACC3 binding, luminescence; TACC3 fragment carries E629A point mutation | inhibition, % at 9.99 µM | hit rate 0.66% among 390,000;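 active means mean inhibition of replicates at least 50% and at least half of replicates each reaching 50%; inconclusive means half or more replicates reach 50% but mean below 50%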;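 further: 0% = complete ARNT plus TACC3 wells and 100% = ARNT alone without TACC3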
SIRT5 block = sirtuin-5 (human) deacylase inhibition; hit rate 1.1% among 330,000; Purified SirT5, succinyl-peptide AMC, trypsin-coupled fluorescence; inhibition, % at 15 µM; Q9NXA8; AID 652115; in the data active means inhibition above about 15%; inconclusive means no clear call, values can overlap the other calls
Target sequence (Q9NXA8 whole entry, looked up): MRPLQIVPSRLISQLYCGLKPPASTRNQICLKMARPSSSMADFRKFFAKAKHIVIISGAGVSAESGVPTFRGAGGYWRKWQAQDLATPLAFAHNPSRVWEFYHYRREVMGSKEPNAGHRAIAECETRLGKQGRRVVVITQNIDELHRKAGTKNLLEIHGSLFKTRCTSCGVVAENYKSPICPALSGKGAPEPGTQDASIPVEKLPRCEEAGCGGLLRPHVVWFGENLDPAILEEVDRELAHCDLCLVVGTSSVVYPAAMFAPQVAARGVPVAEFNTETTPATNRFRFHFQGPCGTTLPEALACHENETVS
FGF22 binding = FGF22 (human) thermal shift binding; Q9HCT0; recombinant FGF22 thermal shift, SYPRO orange fluorescence; percent of sucrose octasulfate shift, DMSO zero; activity (Tm shift, normalised), % at 9.99 µM; AID 651658; hit rate 1.5% among 340,000;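 active means mean Tm shift, scaled 0 neutral to 100 positive control, at about 1.3% or above, every replicate too, limit read from the data; inconclusive means no clear call, values can overlap the other calls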
Target sequence (Q9HCT0 whole entry, looked up): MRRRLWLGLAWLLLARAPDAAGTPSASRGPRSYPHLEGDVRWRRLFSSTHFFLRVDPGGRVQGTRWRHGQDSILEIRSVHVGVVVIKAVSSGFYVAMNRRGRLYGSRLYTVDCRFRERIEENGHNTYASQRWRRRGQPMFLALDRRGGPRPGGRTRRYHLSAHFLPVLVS
* hit, by the source's call; u = inconclusive; x = no result shown.

SMILES | FN deposition inh | DENV2 CPE | XiGFP reactiv | ARNT TACC3 PPI | SIRT5 block | FGF22 binding
CC(C)CC#Cc1ccc2c(c1)O[C@@H](CN(C)C(=O)C1CCCCC1)[C@@H](C)CN([C@H](C)CO)S2(=O)=O | -6.9 | -4.5 | 0.2 | 1.7 | 22.0* | -0.4
CC1(C)CC(=O)c2cnc3c(C#N)cnn3c2C1 | 7.1 | 3.6 | 0.0 | 0.6 | -3.7 | 43.7*
CN(C)C(=O)c1cc(Cl)ccc1Sc1cc(Cl)ccc1Cl | x | x | x | 1.0 | x | x
O=C(NCc1ccccc1)c1nc(-c2cccs2)no1 | 1.5 | 4.8 | 0.0 | -0.8 | 2.1 | 44.0*
COc1ccc(NC(=O)Nc2ccc3c(c2)CC(=O)N([C@H](C)CO)C[C@@H](C)[C@H](CN(C)Cc2ccc(C(=O)Nc4ccccc4N)cc2)O3)cc1 | x | 55.4* | 0.3 | x | 0.1 | -0.4
Nc1c(/C=C2/C=CC(=O)C(O)=C2)c(=O)nc2sc(CC(=O)N3CCCCC3)nn12 | -6.8 | 3.3 | 0.0 | -0.6 | 43.1* | -0.3
C[C@@H]1CN([C@@H](C)CO)S(=O)(=O)c2ccc(C3=CCCCC3)cc2O[C@H]1CN(C)Cc1cccnc1 | x | 1.8 | 0.0 | -0.8 | 4.8 | -0.7
COc1ccccc1NC(=O)CN1CCN(C(=O)C2CCCO2)CC1 (centres undefined) | -3.4 | 7.1 | -0.1 | -4.3 | 45.6* | 0.1
CCC(=O)N1CCCCN2[C@H](C1)[C@@H](c1ccc(C#Cc3cccnc3)cc1)[C@@H]2CO | x | 23.7* | 0.0 | -11.6 | 14.9 | 0.2
CCCNC(=O)C[C@H]1CC[C@@H]2[C@@H](COc3ccc(NC(=O)c4cc(F)cc(F)c4)cc3C(=O)N2C)O1 | -7.7 | 1.4 | 0.2 | -2.9 | x | 0.0
C=CC1=C(C(=O)O)N2C(=O)[C@@H](NC(=O)/C(=N\O)c3csc(N)n3)[C@H]2SC1 (stereo in doubt) | -5.3 | 11.7 | 0.1 | 64.4* | 4.9 | 0.1
COc1ccc(CC(=O)NCCS(=O)(=O)N2CCN(c3ccccc3OC)CC2)cc1 | 5.7 | -4.1 | 0.1 | -2.3 | -5.3 | 0.0
Cc1nnc(SCC(=O)NC2CCCc3ccccc32)n1-c1ccccc1 (centres undefined) | -1.3 | 83.4* | 0.0 | -4.0 | -2.9 | -0.3
O=C(Nc1cc(S(=O)(=O)N2CCOCC2)ccc1N1CCOCC1)c1cc2c(s1)CCC2 | -3.8 | -1.9 | 0.0 | -3.5 | 16.6* | -0.2
Cc1csc(NC(=O)c2cccn2C)n1 | x | x | x | 1.9 | x | x
C[C@@H]1CN([C@H](C)CO)C(=O)Cc2cc(NC(=O)Nc3ccccc3)ccc2O[C@H]1CN(C)S(=O)(=O)c1ccc(F)cc1 | x | -5.5 | -0.2 | 1.9 | 1.6 | 0.1
Cc1ccc(S(=O)(=O)Nc2ccc3c(c2)CC(=O)N([C@H](C)CO)C[C@H](C)[C@@H](CN(C)S(=O)(=O)c2ccc(C)cc2)O3)cc1 | x | 66.9* | 0.2 | -5.7 | -0.9 | -0.1
Cc1noc(C)c1NC(=O)N(C)C[C@H]1Oc2ccc(NC(=O)CCCCCC(=O)Nc3ccccc3N)cc2CC(=O)N([C@@H](C)CO)C[C@@H]1C | -4.5 | 3.8 | -0.5 | x | x | -0.4
O=C(NCC1CC1)[C@@H]1[C@@H](CO)[C@@H]2Cn3c(cccc3=O)[C@H]1N2CCc1ccccc1 | x | 0.5 | 0.2 | 7.0 | 4.5 | 0.0
COc1ccc(NC(=O)Nc2ccc3c(c2)C(=O)N([C@H](C)CO)C[C@H](C)[C@H](CN(C)C(=O)NC2CCCCC2)OCCCC[C@@H](C)O3)cc1 | x | -9.7 | 0.8 | -10.4 | -1.4 | -1.0
CC(C)CC#Cc1cnc2c(c1)C(=O)N([C@H](C)CO)C[C@@H](C)[C@@H](CN(C)C(=O)c1cccc(F)c1)O2 | -13.4 | u | -0.2 | -8.4 | 1.2 | -0.2
COC(=O)C(Cc1csc2ccc(Cl)cc12)NC(=O)c1ccc(Cl)cc1 (centres undefined) | -1.6 | 96.0* | 0.0 | -2.8 | -6.5 | 0.3
O=C(C[C@@H]1C[C@H]2c3cc(NC(=O)C4CCC4)ccc3O[C@H]2[C@@H](CO)O1)NC1CCCCC1 | 12.1 | 5.1 | 0.4 | -1.6 | -2.7 | -0.1
Cc1cc(=O)[nH]c(N/N=C/c2ccccc2Cl)n1 | 1.3 | 12.0 | 0.1 | -13.0 | 0.3 | -0.3
C[C@@H]1CCCCO[C@@H](CN(C)S(C)(=O)=O)[C@H](C)CN([C@@H](C)CO)C(=O)c2cc(NS(=O)(=O)c3ccccc3)ccc2O1 | x | 1.0 | 0.0 | -7.5 | -1.5 | -0.4
SMILES | FN deposition inh | DENV2 CPE | XiGFP reactiv | ARNT TACC3 PPI | SIRT5 block | FGF22 binding
Cc1ccc(-c2ccc([C@@H]3[C@H]4CN(S(=O)(=O)c5cccc(C)c5)CCCCN4[C@H]3CO)cc2)cc1 | x | -6.5 | x | 0.4 | 18.1* | 0.4
C[C@H](CO)N1C[C@H](C)[C@H](CN(C)C(=O)NC2CCCC2)Oc2cc(/C=C/c3ccccc3)ccc2S1(=O)=O | -4.8 | -2.8 | -0.2 | 12.1 | 16.2* | -0.2
CO[C@@H]1CN(C)C(=O)c2ccc(NC(=O)c3cccc(F)c3)cc2OC[C@H](C)N(C)C[C@@H]1C | 3.1 | x | 0.4 | x | x | x
C[C@@H]1CN([C@H](C)CO)C(=O)Cc2cc(NC(=O)Nc3ccccc3)ccc2O[C@@H]1CN(C)CC1CC1 | x | x | 0.6 | x | x | x
CC(C)CC#Cc1ccc2c(c1)O[C@H](CN(C)C(=O)C1CCCCC1)[C@H](C)CN([C@H](C)CO)S2(=O)=O | -11.3 | 1.8 | 0.2 | 3.2 | 2.5 | 0.1
O=C(O)CC(NC(=O)C12CC3CC(CC(C3)C1)C2)c1ccc2c(c1)OCO2 (centres undefined) | -7.1 | 2.9 | 0.0 | -4.5 | -0.2 | 43.1*
COc1ccc(S(=O)(=O)N(C)C[C@@H]2Oc3c(NC(=O)C4CCCCC4)cccc3C(=O)N([C@H](C)CO)C[C@@H]2C)cc1 | x | 20.4* | 0.0 | -0.5 | -0.5 | 0.1
Cc1ccc(NC(=O)CSc2ccc(-c3ccccn3)nn2)cc1 | 7.8 | -13.3 | 0.0 | 29.6 | x | 0.1
C[C@@H]1CN([C@@H](C)CO)C(=O)c2cc(NC(=O)C3CCCCC3)ccc2O[C@@H](C)CCCCO[C@H]1CN(C)C(=O)c1ccccc1 | x | 5.8 | 0.7 | -6.0 | -3.5 | 28.8*
Nc1[nH]ncc1-c1ccccc1 | 6.7 | 6.8 | 0.0 | -24.5 | 0.0 | 44.4*
C[C@H]1CN([C@@H](C)CO)C(=O)c2cccc(NC(=O)NC3CCCCC3)c2O[C@@H]1CN(C)Cc1ccc(C(=O)O)cc1 | x | 3.1 | 0.2 | -7.6 | 24.7* | -0.1
CO[C@@H]1CN(C)C(=O)c2cc(NC(=O)NC3CCCCC3)ccc2OC[C@@H](C)NC[C@@H]1C | 10.9 | 9.3 | -0.1 | -10.9 | -0.9 | -0.2
CC(C)CC(N)c1csc(Nc2ccccn2)n1 (centres undefined) | -0.8 | 5.1 | 0.0 | x | 0.2 | -0.1
COc1ccc(NC(=O)N(C)C[C@@H]2Oc3ccc(NS(=O)(=O)c4c(C)noc4C)cc3CC(=O)N([C@@H](C)CO)C[C@H]2C)cc1 | x | 10.2 | -0.5 | x | -1.0 | 1.0
